Experimental findings from ChEMBL document CHEMBL2331506, “Design, synthesis, antiviral and cytostatic evaluation of novel isoxazolidine nucleotide analogues with a carbamoyl linker” (Bioorg Med Chem, 2013) are described below.

The test system of series [1] is Influenza A virus. The series is described as follows: Antiviral activity against Influenza A virus H1N1 infected in dog MDCK cells assessed as reduction of virus-induced cytopathogenicity at 250 uM. The series is classed as functional, organism-based. The gist of the method: (§1)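 Confluent cell monolayers were infected with 100 CCID50 of virus while exposed to varying compound concentrations. Cytopathicity was scored once it was complete in untreated infected controls. EC50 was taken as the concentration that reduced virus-induced cytopathogenicity by 50%.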
(Cytopathic effects are the visible damage that an infection or toxin causes in cultured cells.)

The nature of series [2]: Cytotoxicity against cat CRFK cells assessed as alteration of cell morphology up to 100 uM by microscopic analysis. The class given is cell-based, Felis catus. The gist of the method:
(§2)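 Uninfected host-cell cultures were exposed to compound and examined by microscopy. Cytotoxicity was expressed as the minimum cytotoxic concentration (MCC) causing a microscopically detectable alteration of normal cell morphology.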

For another series, the system named is Human respirovirus 3. The series is described as follows: Antiviral activity against Parainfluenza virus 3 infected in african green monkey Vero cells assessed as reduction of virus-induced cytopathogenicity at 250 uM. The series is classed as functional, organism-based. In short, it runs like this:
(§3)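 Confluent monolayers (HEL fibroblasts, Vero, or HeLa cells as listed) were infected with 100 CCID50 of virus in the presence of varying compound concentrations. Virus-induced cytopathicity or plaque formation was scored once cytopathicity was complete in untreated infected controls. EC50 was taken as the concentration reducing cytopathogenicity or plaque formation by 50%.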

Another series has as its system Feline coronavirus. As to the kind of experiment: Antiviral activity against Feline coronavirus infected in cat CRFK cells assessed as reduction of virus-induced cytopathogenicity at 250 uM. The class given is functional, organism-based.
For another series, the system named is MDCK. The series is described as follows: Cytotoxicity against dog MDCK cells assessed as alteration of cell morphology up to 100 uM by microscopic analysis. The class given is cell-based, Canis lupus familiaris. The gist of the method:
as §2

Another series has as its system Felid alphaherpesvirus 1. The series is described as follows: Antiviral activity against Feline herpes virus infected in cat CRFK cells assessed as reduction of virus-induced cytopathogenicity at 250 uM. The class given is functional, organism-based.
Series [3] concerns Respiratory syncytial virus. The series is described as follows: Antiviral activity against Respiratory syncytial virus long infected in human HeLa cells assessed as reduction of virus-induced cytopathogenicity at 250 uM. The series is classed as functional, organism-based. The gist of the method:
as §3

The test system of series [4] is Human alphaherpesvirus 1. As to the kind of experiment: Antiviral activity against Herpes simplex virus 1 KOS infected in human HEL cells assessed as reduction of virus-induced cytopathogenicity at 250 uM. The class given is functional, organism-based. In short, it runs like this: as §3
For a further series, the system named is Punta Toro virus. As to the kind of experiment: Antiviral activity against Punta Toro virus infected in african green monkey Vero cells assessed as reduction of virus-induced cytopathogenicity at 250 uM. The series is classed as functional, organism-based. In short, it runs like this: as §3
Series [5] relates to Human immunodeficiency virus 1. The series is described as follows: Antiviral activity against Human immunodeficiency virus 1 3B infected in human CEM cells assessed as reduction of virus-induced giant cell formation at 250 uM after 4 to 5 days. The class given is functional, organism-based. Conditions: CCRF-CEM. The gist of the method:
(§4)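 CEM cells at 3 × 10^5 cells/mL were infected with HIV at 100 CCID50 per mL in the presence of compound dilutions. They were held 4–5 days at 37 °C in humidified CO2. Syncytium (giant cell) formation was scored microscopically, and EC50 was taken as the concentration inhibiting giant cell formation by 50%.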

The next series deals with Vero. The series is described as follows: Cytotoxicity against african green monkey Vero cells assessed as alteration of cell morphology up to 100 uM by microscopic analysis. The series is classed as cell-based. Conditions: chlorocebus sabaeus. The gist of the method: as §2
In another series the test system is HEL. The series is described as follows: Cytotoxicity against human HEL cells assessed as alteration of cell morphology up to 100 uM by microscopic analysis. The series is classed as cell-based. In short, it runs like this:
as §2

The test system of the next series is HeLa. The series is described as follows: Cytotoxicity against human HeLa cells assessed as alteration of cell morphology up to 100 uM by microscopic analysis. The class given is cell-based. The gist of the method:
as §2

Series [6] has as its system Vesicular stomatitis virus. The series is described as follows: Antiviral activity against Vesicular stomatitis virus infected in human HEL cells assessed as reduction of virus-induced cytopathogenicity at 250 uM. The series is classed as functional, organism-based. In short, it runs like this: as §1
Series [7] deals with Influenza A virus. As to the kind of experiment: Antiviral activity against Influenza A virus H3N2 infected in dog MDCK cells assessed as reduction of virus-induced cytopathogenicity at 250 uM. The series is classed as functional, organism-based. The gist of the method: as §1
For series [8], the system named is Mammalian orthoreovirus 1. As to the kind of experiment: Antiviral activity against Reovirus 1 infected in african green monkey Vero cells assessed as reduction of virus-induced cytopathogenicity at 250 uM. The series is classed as functional, organism-based. The gist of the method:
as §3

Series [9] relates to Human alphaherpesvirus 1. The series is described as follows: Antiviral activity against thymidine kinase-deficient, ACV-resistant Herpes simplex virus 1 KOS infected in human HEL cells assessed as reduction of virus-induced cytopathogenicity at 250 uM. The class given is functional, organism-based. In short, it runs like this: as §1
The test system of another series is Influenza B virus. As to the kind of experiment: Antiviral activity against Influenza B virus infected in dog MDCK cells assessed as reduction of virus-induced cytopathogenicity at 250 uM. The series is classed as functional, organism-based. In short, it runs like this:
as §1

The test system of series [10] is Vesicular stomatitis virus. The series is described as follows: Antiviral activity against Vesicular stomatitis virus infected in human HeLa cells assessed as reduction of virus-induced cytopathogenicity at 250 uM. The series is classed as functional, organism-based. The gist of the method: as §1
Series [11] has as its system Human immunodeficiency virus 2. The series is described as follows: Antiviral activity against Human immunodeficiency virus 2 ROD infected in human CEM cells assessed as reduction of virus-induced giant cell formation at 250 uM after 4 to 5 days. The series is classed as functional, organism-based. As to conditions: CCRF-CEM. In short, it runs like this:
as §4

The subject of a further series is Coxsackievirus B4. The series is described as follows: Antiviral activity against Coxsackievirus B4 infected in african green monkey Vero cells assessed as reduction of virus-induced cytopathogenicity at 250 uM. The series is classed as functional, organism-based. In short, it runs like this: as §3
A further series has as its system Sindbis virus. As to the kind of experiment: Antiviral activity against Sindbis virus infected in african green monkey Vero cells assessed as reduction of virus-induced cytopathogenicity at 250 uM. The series is classed as functional, organism-based. The gist of the method:
as §3

Another series deals with Human alphaherpesvirus 2. As to the kind of experiment: Antiviral activity against Herpes simplex virus 2 G infected in human HEL cells assessed as reduction of virus-induced cytopathogenicity at 250 uM. The class given is functional, organism-based. As to conditions: strain G. In short, it runs like this:
as §3

Activity calls are given as the source filed them. How the calls were made is not given here.

For the molecule `CCOP(=O)(OCC)[C@H]1C[C@H](C(=O)Nc2ccc(F)cc2)ON1C` (racemic), the inhibition result (with Influenza A virus [1]; with Human respirovirus 3; in the series with Feline coronavirus; with Felid alphaherpesvirus 1; in series [3]; with Human alphaherpesvirus 1 [4]) was “inactive” each time. In addition, the inhibition entry (in the series on Punta Toro virus; in series [5]; in series [6]; with Influenza A virus [7]; in series [8]; in the series on Human alphaherpesvirus 1 [9]) was “inactive” each time. Further, the inhibition entry (with Influenza B virus; in [10]; in series [11]; in the series on Coxsackievirus B4; with Sindbis virus; in the series on Human alphaherpesvirus 2) was “inactive” each time. For the same molecule, the Activity result (in series [2]; in the series with MDCK; in the series with Vero; with HEL; with HeLa) was “Non-toxic” in each case.
For `CCOP(=O)(OCC)[C@@H]1C[C@H](C(=O)Nc2ccc([N+](=O)[O-])cc2)ON1C` (racemic), the inhibition result (in the series on Influenza A virus [1]; in the series with Human respirovirus 3; in the series with Feline coronavirus; in the series with Felid alphaherpesvirus 1; in [3]; in the series on Human alphaherpesvirus 1 [4]) was “inactive” each time. Moreover, the inhibition result (with Punta Toro virus; in series [5]; in series [6]; with Influenza A virus [7]; in series [8]; in the series on Human alphaherpesvirus 1 [9]) was “inactive” each time. Further, the inhibition result (with Influenza B virus; in series [10]; in series [11]; in the series with Coxsackievirus B4; in the series on Sindbis virus; in the series on Human alphaherpesvirus 2) was “inactive” each time. Further, the Activity entry (in series [2]; in the series with MDCK; with Vero; with HEL; in the series on HeLa) was “Non-toxic” in each case.
With `CCOP(=O)(OCC)[C@H]1C[C@H](C(=O)Nc2cccc(C#N)c2)ON1C` (racemic), the inhibition result (with Influenza A virus [1]; with Human respirovirus 3; in the series with Feline coronavirus; in the series with Felid alphaherpesvirus 1; in [3]; in the series on Human alphaherpesvirus 1 [4]) was “inactive” each time. For the same molecule, the inhibition result (with Punta Toro virus; in series [5]; in series [6]; with Influenza A virus [7]; in series [8]; in the series with Human alphaherpesvirus 1 [9]) was “inactive” in each case. Moreover, the inhibition entry (in the series with Influenza B virus; in series [10]; in series [11]; in the series on Coxsackievirus B4; in the series on Sindbis virus; in the series on Human alphaherpesvirus 2) was “inactive” throughout. The Activity result (in series [2]; in the series with MDCK; with Vero; in the series on HEL; in the series with HeLa) was “Non-toxic” throughout.
With `CCOP(=O)(OCC)[C@@H]1C[C@H](C(=O)Nc2cccc(C#N)c2)ON1C` (racemic), the inhibition result (with Influenza A virus [1]; in the series with Human respirovirus 3; in the series with Feline coronavirus; in the series on Felid alphaherpesvirus 1; in series [3]; in the series with Human alphaherpesvirus 1 [4]) was “inactive” in each case. The inhibition entry (in the series on Punta Toro virus; in series [5]; in [6]; in the series on Influenza A virus [7]; in series [8]; with Human alphaherpesvirus 1 [9]) was “inactive” each time. Moreover, the inhibition entry (with Influenza B virus; in series [10]; in [11]; in the series on Coxsackievirus B4; with Sindbis virus; with Human alphaherpesvirus 2) was “inactive” in each case. The Activity result (in series [2]; with MDCK; in the series with Vero; in the series with HEL; with HeLa) was “Non-toxic” throughout.
Take `CCOP(=O)(OCC)[C@H]1C[C@H](C(=O)Nc2ccc(C#N)cc2)ON1C` (racemic): the inhibition entry (in the series with Influenza A virus [1]; in the series on Human respirovirus 3; with Feline coronavirus; in the series with Felid alphaherpesvirus 1; in series [3]; in the series with Human alphaherpesvirus 1 [4]) was “inactive” in each case. For the same molecule, the inhibition result (in the series on Punta Toro virus; in series [5]; in series [6]; in the series with Influenza A virus [7]; in series [8]; in the series with Human alphaherpesvirus 1 [9]) was “inactive” throughout. For the same molecule, the inhibition entry (in the series on Influenza B virus; in series [10]; in series [11]; in the series on Coxsackievirus B4; in the series with Sindbis virus; in the series with Human alphaherpesvirus 2) was “inactive” throughout. The Activity entry (in series [2]; with MDCK; with Vero; in the series on HEL; in the series with HeLa) was “Non-toxic” throughout.
With `CCOP(=O)(OCC)[C@@H]1C[C@H](C(=O)Nc2cccc(C(C)=O)c2)ON1C` (racemic), the inhibition result (in the series on Influenza A virus [1]; with Human respirovirus 3; in the series on Feline coronavirus; in the series with Felid alphaherpesvirus 1; in [3]; in the series with Human alphaherpesvirus 1 [4]) was “inactive” in each case. Also, the inhibition entry (in the series with Punta Toro virus; in series [5]; in series [6]; in the series on Influenza A virus [7]; in series [8]; in the series with Human alphaherpesvirus 1 [9]) was “inactive” in each case. Moreover, the inhibition entry (with Influenza B virus; in [10]; in series [11]; in the series on Coxsackievirus B4; with Sindbis virus; in the series with Human alphaherpesvirus 2) was “inactive” in each case. In addition, the Activity entry (in [2]; in the series on MDCK; in the series on Vero; in the series on HEL; with HeLa) was “Non-toxic” in each case.
